Source: ChEMBL document CHEMBL4689842, “EUbOPEN Chemogenomics Library wave 1” (2021)

System: Fibroblast
Experiment: Multiplex assay against human fibroblast
Type: toxicity, cell-based
How it was run: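 Cells stained live at seeding with Hoechst33342, BioTracker Green Microtubule Cytoskeleton Dye, MitoTracker Red and Annexin V Alexa Fluor 680 were imaged on a CQ1 microscope at 37°C and 5% CO2 after compound addition. Their classification by CellPathfinder machine-learning gating ran from Hoechst high-intensity objects versus normal cells, to healthy, pyknosed or fragmented nuclei among normal cells, to mitotic or apoptotic among pyknosed cells. Tubulin, mitochondrial-mass and membrane-permeability phenotypes are per cents of healthy-nucleus cells.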

[1] = 12 h, 1 µM, compound concentration 1 uM, replicate 1
[2] = 12 h, 1 µM, compound concentration 1 uM, replicate 2
[3] = 12 h, 10 µM, compound concentration 10 uM, replicate 1
[4] = 12 h, 10 µM, compound concentration 10 uM, replicate 2
[5] = 24 h, 1 µM, compound concentration 1 uM, replicate 1
[6] = 24 h, 1 µM, compound concentration 1 uM, replicate 2
[7] = 24 h, 10 µM, compound concentration 10 uM, replicate 1
[8] = 24 h, 10 µM, compound concentration 10 uM, replicate 2
[9] = 48 h, 1 µM, compound concentration 1 uM, replicate 1
[10] = 48 h, 1 µM, compound concentration 1 uM, replicate 2
[11] = 48 h, 10 µM, compound concentration 10 uM, replicate 1
[12] = 48 h, 10 µM, compound concentration 10 uM, replicate 2

CCN1CCN(Cc2ccc(Nc3ncc(F)c(-c4cc(F)c5nc(C)n(C(C)C)c5c4)n3)nc2)CC1.CS(=O)(=O)O
Population Apoptotic (%) [1]: 75%
Population Fragmented Nuclei (%) [1]: 39%
Population Healthy Nuclei (%) [1]: 40%
Population Hoechst High Intensity Objects (%) [1]: 15%
Population Membrane Permeable-Phenotype (%) [1]: 17%
Population Mitochondria Different-Phenotype (%) [1]: 21%
Population Mitotic Cells (%) [1]: 25%
Population Normal (%) [1]: 84%
Population Pyknosed Nuclei (%) [1]: 20%
Population Tubulin-Different-Phenotype (%) [1]: 57%
Total Cell Count [1]: 187
Population Apoptotic (%) [2]: 40%
Population Fragmented Nuclei (%) [2]: 17%
Population Healthy Nuclei (%) [2]: 67%
Population Hoechst High Intensity Objects (%) [2]: 6%
Population Membrane Permeable-Phenotype (%) [2]: 8%
Population Mitochondria Different-Phenotype (%) [2]: 91%
Population Mitotic Cells (%) [2]: 60%
Population Normal (%) [2]: 93%
Population Pyknosed Nuclei (%) [2]: 14%
Population Tubulin-Different-Phenotype (%) [2]: 97%
Total Cell Count [2]: 73
Population Apoptotic (%) [3]: 63%
Population Fragmented Nuclei (%) [3]: 40%
Population Healthy Nuclei (%) [3]: 13%
Population Hoechst High Intensity Objects (%) [3]: 17%
Population Membrane Permeable-Phenotype (%) [3]: 52%
Population Mitochondria Different-Phenotype (%) [3]: 5%
Population Mitotic Cells (%) [3]: 36%
Population Normal (%) [3]: 82%
Population Pyknosed Nuclei (%) [3]: 46%
Population Tubulin-Different-Phenotype (%) [3]: 47%
Total Cell Count [3]: 158
Population Apoptotic (%) [4]: 83%
Population Fragmented Nuclei (%) [4]: 32%
Population Healthy Nuclei (%) [4]: 22%
Population Hoechst High Intensity Objects (%) [4]: 9%
Population Membrane Permeable-Phenotype (%) [4]: 88%
Population Mitochondria Different-Phenotype (%) [4]: 94%
Population Mitotic Cells (%) [4]: 16%
Population Normal (%) [4]: 90%
Population Pyknosed Nuclei (%) [4]: 45%
Population Tubulin-Different-Phenotype (%) [4]: 100%
Total Cell Count [4]: 88
Population Apoptotic (%) [5]: 44%
Population Fragmented Nuclei (%) [5]: 39%
Population Healthy Nuclei (%) [5]: 45%
Population Hoechst High Intensity Objects (%) [5]: 21%
Population Membrane Permeable-Phenotype (%) [5]: 15%
Population Mitochondria Different-Phenotype (%) [5]: 8%
Population Mitotic Cells (%) [5]: 55%
Population Normal (%) [5]: 78%
Population Pyknosed Nuclei (%) [5]: 15%
Population Tubulin-Different-Phenotype (%) [5]: 69%
Total Cell Count [5]: 240
Population Apoptotic (%) [6]: 58%
Population Fragmented Nuclei (%) [6]: 20%
Population Healthy Nuclei (%) [6]: 61%
Population Hoechst High Intensity Objects (%) [6]: 10%
Population Membrane Permeable-Phenotype (%) [6]: 21%
Population Mitochondria Different-Phenotype (%) [6]: 85%
Population Mitotic Cells (%) [6]: 41%
Population Normal (%) [6]: 89%
Population Pyknosed Nuclei (%) [6]: 17%
Population Tubulin-Different-Phenotype (%) [6]: 87%
Total Cell Count [6]: 75
Population Apoptotic (%) [7]: 80%
Population Fragmented Nuclei (%) [7]: 45%
Population Healthy Nuclei (%) [7]: 16%
Population Hoechst High Intensity Objects (%) [7]: 25%
Population Membrane Permeable-Phenotype (%) [7]: 46%
Population Mitochondria Different-Phenotype (%) [7]: 0%
Population Mitotic Cells (%) [7]: 20%
Population Normal (%) [7]: 74%
Population Pyknosed Nuclei (%) [7]: 38%
Population Tubulin-Different-Phenotype (%) [7]: 53%
Total Cell Count [7]: 122
Population Apoptotic (%) [8]: 97%
Population Fragmented Nuclei (%) [8]: 27%
Population Healthy Nuclei (%) [8]: 13%
Population Hoechst High Intensity Objects (%) [8]: 20%
Population Membrane Permeable-Phenotype (%) [8]: 100%
Population Mitochondria Different-Phenotype (%) [8]: 87%
Population Mitotic Cells (%) [8]: 2%
Population Normal (%) [8]: 79%
Population Pyknosed Nuclei (%) [8]: 59%
Population Tubulin-Different-Phenotype (%) [8]: 100%
Total Cell Count [8]: 74
Population Apoptotic (%) [9]: 56%
Population Fragmented Nuclei (%) [9]: 43%
Population Healthy Nuclei (%) [9]: 41%
Population Hoechst High Intensity Objects (%) [9]: 37%
Population Membrane Permeable-Phenotype (%) [9]: 6%
Population Mitochondria Different-Phenotype (%) [9]: 12%
Population Mitotic Cells (%) [9]: 43%
Population Normal (%) [9]: 62%
Population Pyknosed Nuclei (%) [9]: 15%
Population Tubulin-Different-Phenotype (%) [9]: 69%
Total Cell Count [9]: 246
Population Apoptotic (%) [10]: 75%
Population Fragmented Nuclei (%) [10]: 53%
Population Healthy Nuclei (%) [10]: 43%
Population Hoechst High Intensity Objects (%) [10]: 16%
Population Membrane Permeable-Phenotype (%) [10]: 10%
Population Mitochondria Different-Phenotype (%) [10]: 5%
Population Mitotic Cells (%) [10]: 25%
Population Normal (%) [10]: 83%
Population Pyknosed Nuclei (%) [10]: 2%
Population Tubulin-Different-Phenotype (%) [10]: 61%
Total Cell Count [10]: 199
Population Apoptotic (%) [11]: 100%
Population Fragmented Nuclei (%) [11]: 69%
Population Healthy Nuclei (%) [11]: 20%
Population Hoechst High Intensity Objects (%) [11]: 33%
Population Membrane Permeable-Phenotype (%) [11]: 41%
Population Mitochondria Different-Phenotype (%) [11]: 5%
Population Mitotic Cells (%) [11]: 0%
Population Normal (%) [11]: 66%
Population Pyknosed Nuclei (%) [11]: 9%
Population Tubulin-Different-Phenotype (%) [11]: 76%
Total Cell Count [11]: 123
Population Apoptotic (%) [12]: 77%
Population Fragmented Nuclei (%) [12]: 35%
Population Healthy Nuclei (%) [12]: 50%
Population Hoechst High Intensity Objects (%) [12]: 53%
Population Membrane Permeable-Phenotype (%) [12]: 23%
Population Mitochondria Different-Phenotype (%) [12]: 38%
Population Mitotic Cells (%) [12]: 22%
Population Normal (%) [12]: 46%
Population Pyknosed Nuclei (%) [12]: 13%
Population Tubulin-Different-Phenotype (%) [12]: 52%
Total Cell Count [12]: 145
